Data from ChEMBL document CHEMBL3102735, “Enhancing the pharmacodynamic profile of a class of selective COX-2 inhibiting nitric oxide donors” (Bioorg Med Chem, 2014).
pIC50: −log10 of the molar value. Calls of active or inactive are those of the source. The rule behind the calls is not given here.

How the values were obtained:
[1] = Stability of the compound in simulated gastric fluid assessed as compound remaining at pH 1.5 after 60 mins by LC-MS/MS analysis; assay type: physicochemical; settings: read-out: Stability
In short: (§1)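 1 mM DMSO stock added to 0.01 M PBS (pH 7.4) or 0.05 M simulated gastric fluid without pepsin (pH 1.5 with HCl); incubated in hybridisation oven; aliquots at 0, 30, 60, 120 min quenched with ice-cold acetonitrile containing internal standard; parent remaining (%) measured.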

Mus musculus [2] = assay: Antihyperalgesic activity in Swiss albino mouse assessed as reduction in carrageenan-induced inflammation at 20 mg/kg, po after 60 mins relative to control; assay type: functional; set-up: scale not given: the % may be the effect or the level left
Liver = assay: Induction of nitric oxide production in Wistar rat liver homogenate assessed as nitrite level at 1 mM after 1 to 150 mins; assay type: functional, tissue-based
[3] = target: T1, Prostaglandin G/H synthase 2 (Homo sapiens, UniProt P35354); set-up: species or system Blood
T1 sequence (P35354 whole entry): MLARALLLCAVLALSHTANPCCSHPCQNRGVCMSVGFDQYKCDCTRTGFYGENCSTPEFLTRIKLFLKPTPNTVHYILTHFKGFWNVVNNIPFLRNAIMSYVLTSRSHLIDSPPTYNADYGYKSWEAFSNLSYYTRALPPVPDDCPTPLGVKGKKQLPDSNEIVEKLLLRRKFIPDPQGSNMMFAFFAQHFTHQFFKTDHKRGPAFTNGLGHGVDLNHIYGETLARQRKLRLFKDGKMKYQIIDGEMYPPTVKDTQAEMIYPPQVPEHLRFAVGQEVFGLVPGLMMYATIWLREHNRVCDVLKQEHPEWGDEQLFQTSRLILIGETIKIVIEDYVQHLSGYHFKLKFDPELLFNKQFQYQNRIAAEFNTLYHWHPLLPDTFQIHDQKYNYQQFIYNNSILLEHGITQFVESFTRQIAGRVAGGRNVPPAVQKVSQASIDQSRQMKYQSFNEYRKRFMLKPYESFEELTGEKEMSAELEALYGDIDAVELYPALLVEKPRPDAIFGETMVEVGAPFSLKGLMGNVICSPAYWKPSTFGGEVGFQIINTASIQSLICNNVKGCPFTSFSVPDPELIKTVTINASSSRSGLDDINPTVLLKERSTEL

Mus musculus [4] = assay: Antihyperalgesic activity in Swiss albino mouse assessed as reduction in carrageenan-induced inflammation at 40 mg/kg, po after 120 mins relative to control; assay type: functional; set-up: scale not given: the % may be the effect or the level left
Mus musculus [5] = assay: Analgesic activity in po dosed Swiss albino mouse assessed as reduction of acetic acid-induced writhing measured every 10 mins after 5 mins of administration; assay type: functional, organism-based
In short: (§2)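 Male Swiss albino mice (23–25 g), compound given orally in CMC vehicle; writhing induced by 0.6% acetic acid (10 mL/kg) ip. Stretching movements counted for 10 min, starting 5 min after administration; percent reduction versus CMC-treated animals.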

Mus musculus [6] = assay: Antiinflammatory activity in Swiss albino mouse assessed as reduction in carrageenan-induced paw edema at 20 mg/kg, po relative to control; assay type: functional; set-up: scale not given: the % may be the effect or the level left
In short: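 Intraplantar carrageenan, compound po in CMC; volume of right hind paw measured 4 h after carrageenan injection and compared with saline/carrageenan-treated controls; percent oedema reduction.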

Mus musculus [7] = assay: Antihyperalgesic activity in Swiss albino mouse assessed as reduction in carrageenan-induced inflammation at 20 mg/kg, po after 90 mins relative to control; assay type: functional; set-up: scale not given: the % may be the effect or the level left
Thoracic aorta [8] = assay: Ex vivo vasorelaxant activity in Wistar rat endothelium thoracic aortic ring assessed as reduction of KCl-induced contraction in presence of guanylate cyclase inhibitor ODQ; assay type: functional
In short: (§3)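 Endothelium-denuded thoracic aortic rings from male Wistar rats (250–350 g) in oxygenated Tyrode-type buffer at 37 °C, isometric tension recording. Rings precontracted with 30 mM KCl, then 3-fold increasing compound concentrations (1 nM–10 µM) added, also with 1 µM ODQ preincubated. Emax as % of KCl tone; pIC50; mean ± SE of 6–10 experiments.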

Mus musculus [9] = assay: Antihyperalgesic activity in Swiss albino mouse assessed as reduction in carrageenan-induced inflammation at 40 mg/kg, po after 90 mins relative to control; assay type: functional; set-up: scale not given: the % may be the effect or the level left
Mus musculus [10] = assay: Antihyperalgesic activity in Swiss albino mouse assessed as reduction in carrageenan-induced inflammation at 40 mg/kg, po after 60 mins relative to control; assay type: functional; set-up: scale not given: the % may be the effect or the level left
Thoracic aorta [11] = assay: Ex vivo vasorelaxant activity in Wistar rat endothelium thoracic aortic ring assessed as reduction of KCl-induced contraction; assay type: functional, tissue-based; in short: as §3
Mus musculus [12] = assay: Analgesic activity in Swiss albino mouse assessed as reduction of acetic acid-induced writhing at 20 mg/kg, po measured every 10 mins after 5 mins of administration relative to control; assay type: functional; set-up: scale not given: the % may be the effect or the level left; in short: as §2
[13] = Stability of the compound in phosphate buffer saline assessed as compound remaining at pH 7.4 after 120 mins by LC-MS/MS analysis; assay type: physicochemical; settings: read-out: Stability
In short: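 Compound (12 µL of 1 mM DMSO solution into 588 µL medium) incubated in PBS pH 7.4, pepsin-free SGF pH 1.5, or EDTA rat plasma. Aliquots taken at 0, 30, 60, 120 min and quenched with ice-cold acetonitrile containing internal standard; parent remaining as percent.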

[14] = Oral bioavailability in Wistar rat at 10 mg/kg by LC-MS/MS analysis; assay type: ADME, organism-based; settings: in vivo
In short: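 Male Han Wistar rats, three per route, single 10 mg/kg/5 mL dose iv or po in 5% DMSO, 5% Cremophor EL, 0.1% Tween 80 in 150 mM phosphate buffer pH 7. Jugular-vein blood sampled, plasma methanol-precipitated, parent and hydroxy metabolite quantified by LC–MS/MS in positive ESI MRM mode (LLOQ 1–15 ng/mL).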

[15] = Solubility of the compound in phosphate buffer saline at pH 7.4 after 90 mins by HPLC analysis; assay type: physicochemical
In short: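 DMSO stock (20 mM) diluted 2 µL into 198 µL PBS 0.01 M pH 7.4 or pepsin-free SGF 0.05 M pH 1.5, duplicate wells, shaken 90 min at 300 rpm. Filtrates analysed by HPLC with photodiode-array detection against seven-point standards (1–200 µM).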

[16] = target: Prostaglandin G/H synthase 1 (Homo sapiens, UniProt P23219); assay: Inhibition of COX-1 in human whole blood assessed as thromboxane B2 production by RIA
Sequence of Prostaglandin G/H synthase 1 (P23219 whole entry): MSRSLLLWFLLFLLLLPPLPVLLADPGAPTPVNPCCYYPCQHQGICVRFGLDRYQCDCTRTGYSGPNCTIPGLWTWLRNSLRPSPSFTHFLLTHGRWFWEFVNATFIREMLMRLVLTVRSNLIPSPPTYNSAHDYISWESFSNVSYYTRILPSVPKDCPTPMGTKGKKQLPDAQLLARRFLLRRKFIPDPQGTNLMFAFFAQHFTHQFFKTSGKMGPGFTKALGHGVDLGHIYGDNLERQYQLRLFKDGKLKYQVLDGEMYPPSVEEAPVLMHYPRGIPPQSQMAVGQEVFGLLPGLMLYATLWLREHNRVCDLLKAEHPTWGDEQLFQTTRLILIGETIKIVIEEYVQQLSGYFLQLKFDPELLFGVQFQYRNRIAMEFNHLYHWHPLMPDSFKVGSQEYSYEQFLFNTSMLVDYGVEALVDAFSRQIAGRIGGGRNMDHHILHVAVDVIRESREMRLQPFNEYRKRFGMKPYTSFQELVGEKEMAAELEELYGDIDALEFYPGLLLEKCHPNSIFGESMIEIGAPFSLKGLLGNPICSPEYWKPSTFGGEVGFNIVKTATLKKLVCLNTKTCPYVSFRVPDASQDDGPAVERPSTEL

[17] = Stability of the compound in phosphate buffer saline assessed as compound remaining at pH 7.4 after 30 mins by LC-MS/MS analysis; assay type: physicochemical; settings: read-out: Stability; in short: as §1
Plasma = assay: Metabolic stability in Wistar rat plasma at 10 mg/kg, iv up to 6 hrs by LC-MS/MS analysis; assay type: ADME, organism-based; set-up: dose 10 mg/kg, route intravenous; settings: in vivo
Mus musculus [18] = assay: Antihyperalgesic activity in Swiss albino mouse assessed as reduction in carrageenan-induced inflammation at 40 mg/kg, po after 30 mins relative to control; assay type: functional; set-up: scale not given: the % may be the effect or the level left

remaining at 1 h [1]: 100% | pIC50 [3]: 5.77 | pIC50 (Thoracic aorta [11]): 5.31 | remaining at 2 h [13]: 100% | bioavailability [14]: 24% | solubility at 1.5 h [15]: > 200 µM | pIC50 [16]: 6.22 | remaining at 0.5 h [17]: 100% | Stability (Plasma): Stable
Structure (SMILES): Cc1c(CC(=O)NCCO[N+](=O)[O-])cc(-c2ccc(S(C)(=O)=O)cc2)n1-c1ccc(F)cc1
Activity (Mus musculus [2]): 30% | Activity (Liver): 27 µM | Activity (Mus musculus [4]): 0% | Activity (Mus musculus [5]): Dose-dependent effect | Activity (Mus musculus [6]): 4% | Activity (Mus musculus [7]): 20% | Activity (Thoracic aorta [8]): inactive | Activity (Mus musculus [9]): 29% | Activity (Mus musculus [10]): 60% | Activity (Mus musculus [12]): 77% | Activity (Mus musculus [18]): 32%
